Compound activity deposited in PubChem by several laboratories.
STAT1 blocker: reduces IFN-gamma driven STAT1 reporter signal; NIH 3T3 STAT1-luciferase reporter, luminescence; inhibition, % at 5.5 µM; actives 0.35% (n = 200,000);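 active = inhibition above a set limit, the mean inhibition across all tested compounds plus 3 SD, cut at about 34% in these data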;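 note: 0% = IFN-gamma with DMSO and 100% = IFN-gamma with 300 µM nifuroxazide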
NF-kB expr up: NF-kB expression increase, human neuronal cells | NF-kB reporter expression; stronger effect = higher value | actives 1.6% (n = 190,000) | fold change at 12.5 µM; in the data active = fold change above about 3.3
STAT3 act: increases IL-6 driven STAT3 reporter signal; actives 0.91% (n = 190,000); AID 871; U3A cells, IL-6 STAT3-luciferase reporter, luminescence; 100% = signal with IL-6 EC80 alone; activation (% of control), % at 5.6 µM;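 active = activation above the screen-wide mean of compound activation plus 3 SD, cut at about 130% in these data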;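 note: 0% = background luminescence of wells with medium and substrate only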
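Material: human STAT1-deficient U3A cells with stable STAT3-luciferase reporter / Probe or stimulus: IL-6 stimulus at 33 ng/mL final / Schedule: 1 h compound pre-exposure, 6 h IL-6 stimulation, 37 °C / Technique: luminescence / Read-out basis: percent of IL-6-only median luminescence / Control set: IL-6-only high control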
STAT1 act: STAT1 signaling activation. actives 2.6% (n = 200,000). activation (% of control), % at 5.5 µM. AID 932. NIH 3T3 STAT1-luciferase reporter, IFN-gamma, luminescence; 100% = IFN-gamma alone, no compound;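 active = activation above the screen-wide mean activation plus 3 SD, cut at about 130% in these data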;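 note: raw ratio to IFN-gamma control signal so 100% means no change and 0% no light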
Pf gametocyte: inhibitors of late stage P. falciparum gametocyte viability; P. falciparum stage V gametocytes, ATP luminescence, 24 h; inhibition, % at 10.9 µM; actives 0.065% (n = 150,000);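 active = inhibition above the mean plus 3 SD of compounds within the control limits, set per campaign, cut at about 38% in these data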;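 note: 0% = DMSO wells and 100% = medium only without gametocytes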
APP 5'UTR act: activates APP 5'UTR luciferase reporter. SH-SY5Y APP 5'UTR luciferase reporter, luminescence; zero percent = DMSO vehicle wells. activation, % at 2 µM. actives 1% (n = 190,000). AID 1276;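 active = activation above a set limit, based on mean plus 3 SD of controls, cut at about 140% in these data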
* marks the source's active call; other numbers are inactive results; . = no result given. Shown are actives, neighbours in structure and some others; about 3.9% of the full set was active somewhere.

SMILES	STAT1 blocker	NF-kB expr up	STAT3 act	STAT1 act	Pf gametocyte	APP 5'UTR act
C=COC(=O)c1sc2nc(C)cc(C)c2c1N	.	.	.	.	1.5	.
CCN1/C(=C/c2ccc3cccc(C)c3[n+]2CC)Sc2ccccc21	17.5	4.97*	39.1	84.2	-16.9	-31.2
Cc1csc(NC(=O)C(F)(F)F)n1	-7.1	0.99	108.2	106.3	2.2	-16.7
COc1ccc(C(CCN)Cc2ccccc2)cc1 (stereo not given)	7.0	1.16	104.8	93.6	-12.0	-3.2
CC(C)NC(=O)N(C)C[C@H]1Oc2ccc(NC(=O)C3CC3)cc2C(=O)N([C@H](C)CO)C[C@@H]1C	.	.	.	.	-48.8	.
CN(C)c1ccc(/C=N/NC(=O)c2ccccn2)cc1	.	.	.	.	-14.1	.
O=C1CC(c2cccs2)Sc2nc3ccccc3n21 (stereo not given)	-31.6	3.05	108.0	129.2*	.	116.9
COc1cccc(Oc2nnnn2-c2ccccc2)c1	-33.9	2.03	100.8	131.0*	18.7	25.3
O=C(Cc1nc2ccccc2[nH]1)c1ccc([N+](=O)[O-])cc1	.	.	.	.	8.7	.
Cc1cc(=O)n2nc(-c3ccc(C(F)(F)F)cc3)sc2n1	-31.7	1.4	93.6	129.3*	.	-1.8
O=C(Nc1cccnc1)c1sc2cccc(F)c2c1Cl	-39.8	0.85	112.9	132.6*	-8.6	82.8
Nc1ccc2nc(COc3ccccc3)[nH]c2c1	.	.	.	.	16.6	.
CNC(=O)c1[nH]cnc1C(=O)NCC(=O)OCc1ccccc1	.	.	.	.	-15.3	.
CC(=O)N(C1=C(Cl)C(=O)c2ccccc2C1=O)C1CCCCC1	.	.	.	.	16.1	.
COc1ccc(N2C(=O)C3CC(C)=C(C)CC3C2=O)c(OC)c1 (stereo not given)	-16.1	1.15	104.3	114.8	-24.3	2.6
Brc1ccccc1C1CC(c2ccccc2)=Nc2ccccc2N1 (stereo not given)	-39.2	2.35	122.7	135.1*	15.9	148.8*
Cc1cc(C)n2nc(Sc3ncccc3[N+](=O)[O-])nc2n1	.	.	.	.	-17.9	.
Fc1ccc(-c2csc(-c3ccccn3)n2)cc1F	-45.7	2.81	92.5	140.5*	.	8.8
CN(CC(=O)NCc1ccccn1)S(=O)(=O)c1ccc2ccccc2c1	-1.6	1.09	94.9	100.1	27.9	1.4
CCCCc1ccc(-n2c(Cc3cccs3)n[nH]c2=S)cc1	-0.1	1.16	99.9	98.3	1.5	13.8
CCOc1ccc(Br)cc1CNCCN1CCOCC1	-3.4	1.11	86.7	102.7	22.2	4.0
CCOc1ccc(NC(=O)c2ccc(NC(=O)Cc3n[nH]c(=O)c4ccccc34)cc2)cc1	.	.	.	.	-6.1	.
O=C(CC(SCc1ccco1)c1ccc(O)cc1)c1cccs1 (stereo not given)	-19.4	5.36*	126.8	117.8	30.5	71.5
CC(=O)Nc1ccc(N/C=C/C(=O)c2ccc(C)o2)cc1	-41.7	1.29	97.9	143.3*	21.7	24.8
CCOC(=O)C1=C(C)N(c2ccc(C)cc2)C(=O)/C1=C\c1ccc(O)c(OC)c1	.	.	.	.	-27.6	.
SMILES	STAT1 blocker	NF-kB expr up	STAT3 act	STAT1 act	Pf gametocyte	APP 5'UTR act
CC(C)CC(=O)Nc1ccc(-c2nc3ccccc3c(=O)o2)cc1	19.1	1.34	91.7	82.9	-17.7	7.0
COC(c1ccccc1)c1nnc(CCC(=O)N(C)Cc2cccc(-n3cccn3)c2)o1 (stereo not given)	-37.0	2.44	107.6	131.3*	2.9	39.2
O=C(COc1ccc(Cl)cc1Cl)Nc1ccccn1	88.9*	0.97	8.3	19.5	.	-0.8
Cn1nnnc1Sc1ncnc2scc(-c3cc4ccccc4o3)c12	.	.	.	.	-53.7	.
Cc1cc(OCC(=O)N(C)C2CCCCC2)ccc1Cl	-26.1	.	83.2	121.6	-2.9	142.1*
CCOc1ccccc1N1CCN(Cc2cn[nH]c2-c2ccc(F)cc2)CC1	.	.	.	.	4.5	.
COc1cc(OC)c(NC(=O)c2ccco2)cc1Cl	-19.9	0.86	95.9	118.3	17.6	12.5
CC(C)n1cnc2cc(NCc3nc4ccccc4n3C)ccc21	-54.7	1.2	106.9	149.7*	-4.2	185.9*
Nc1nnnn1/N=C/c1cc(Br)ccc1O	.	.	.	.	12.1	.
Cc1ccc(C)c(S(=O)(=O)NC(C)C(=O)Nc2ccc(-c3nc4ccccc4s3)cc2)c1 (stereo not given)	-35.0	1.07	105.3	131.4*	-26.5	55.3
CCc1ccc2oc(-c3ccc(OC)cc3)cc(=Nc3c(C)n(C)n(-c4ccccc4)c3=O)c2c1	-7.0	0.64	102.5	105.3	-7.9	172.8*
O=C(CSc1ncnc2ccccc12)NCc1ccco1	-2.9	1.09	96.7	102.7	.	-25.7
CCOc1nc(-c2ccccc2)ncc1Oc1ccccc1	.	.	.	.	-15.3	.
COCCN(CCOC)S(=O)(=O)c1ccc(NC(=O)c2cnccn2)cc1	.	.	.	.	-1.5	.
O=C(/C=C\Nc1ccc(Cl)cn1)c1ccc(Br)cc1	-38.6	1.59	98.7	134.1*	-6.2	123.1
NS(=O)(=O)c1ccc(CCNC(=O)Cc2ccccc2[N+](=O)[O-])cc1	5.6	0.91	133.2*	93.6	2.4	-9.7
CC(/C=C/c1ccccc1F)=N\NC(=O)c1ccc(Cl)cc1	6.3	0.83	95.0	92.7	.	-2.2
C=C(C)CNC(=O)c1ccc2nc(Cc3ccc(OC)cc3)oc2c1	.	.	.	.	6.8	.
COCCSc1nc(N)c2c3c(sc2n1)CN(C)CC3	.	.	.	.	7.6	.
COc1ccc(-c2noc(-c3ccccc3Cl)n2)cc1OC	-46.5	4.89*	109.1	143.0*	1.9	125.4
CN(C)/N=C/c1ccc(OS(=O)(=O)c2ccccc2)cc1	-45.2	4.78*	103.7	139.9*	-1.4	89.2
Fc1ccc(-c2nnc(-c3ccc(Cl)cc3Cl)o2)cc1	11.5	3.25	45.4	89.7	.	140.9*
CC(=O)c1sc(Nc2nc3ccc(F)cc3s2)nc1C	-38.8	2.67	106.2	135.4*	.	44.1
Cc1ccc2oc(C(=O)Nc3nnc(C)s3)c(C)c2c1	-44.4	4.7*	77.4	140.9*	.	7.8
Cc1cc(C)n(C(=O)c2ccc([N+](=O)[O-])cc2Cl)n1	.	.	.	.	-9.9	.
Clc1ccc2nc(-c3ccc(Br)s3)cn2c1	4.7	3.49*	50.5	95.7	-9.2	229.6*
CC(c1ccco1)N(C(=O)COc1ccc(Cl)cc1Cl)c1ccccn1 (stereo not given)	-24.2	3.95*	84.7	122.1	19.8	197.0*
C/C(=N\Nc1ccc(F)cc1F)c1cccs1	-32.8	1.44	85.9	129.0*	.	12.1
